Usually Ki stands for the dissociation constant of the complex between target and ligand, obtained from inhibition or displacement. The ED50 is the dose at which the effect has come halfway, by size or by number of responders. Broadly, the inhibition is the percentage by which the read-out fell short of the control. Higher therefore signals a response far below the control.

Activity calls are given as the source filed them. No cut-off for these calls is given here. Where only a bound is given, the exact number is not on record here.

The target of one assay is D(2) dopamine receptor (Rattus norvegicus, UniProt P61169). As to the kind of experiment: In vitro binding affinity against cloned mammalian Dopamine receptor D2 expressed in CHO cells using [3H]U-86170 as radioligand. The class given is cell-based. In outline: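 Membranes from CHO cells (20-60 μg protein) in 20 mM HEPES, 10 mM MgSO4, pH 7.4. Nonspecific binding defined with excess haloperidol. 11 concentrations, each in duplicate. Incubated 1 h at room temperature, then filtered and counted. IC50 from a one-site competition fit, converted to Ki by Cheng-Prusoff.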

The test system of assay [1] is Rattus norvegicus. Description: In vivo changes in different brain area levels of 5-HTP in reserpinized rat corpus striatum. The class given is functional. In outline:
(§1)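 Male Sprague-Dawley rats (200-300 g) pretreated with reserpine 5 mg/kg sc 18 h before. Injection volume 5 mL/kg at neutral pH. Brain-region 5-HTP measured by HPLC with electrochemical detection. Dose-response curves used four to six doses, n = 4.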

Assay [2] has as its system Rattus norvegicus. As to the kind of experiment: The compound was tested in vivo for biochemical effect against the changes in different brain area levels of DOPA in reserpinized rat corpus striatum at dose 50 uM/kg; Inactive. The format is functional, organism-based. The procedure, abridged: (§2)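 Male Sprague-Dawley rats (200-300 g) pretreated with reserpine 5 mg/kg sc 18 h before. Injection volume 5 mL/kg, test solutions at neutral pH. DOPA and 5-HTP in limbic system, striatum and hemispheres measured by HPLC with electrochemical detection. Dose-response curves from four to six dose levels (n = 4) per brain area.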

Assay [3] deals with Rattus norvegicus. As to the kind of experiment: In vivo changes in different brain area levels of 5-HTP in reserpinized rat limbic system. The format is functional. The procedure, abridged: as §1
The test system of assay [4] is Rattus norvegicus. As to the kind of experiment: In vivo for biochemical effect against brain area levels of 5-HTP in reserpinized rat hemispheres (mainly cortex). The class given is functional. The procedure, abridged:
as §2

Assay [5] relates to Rattus norvegicus. As to the kind of experiment: The compound was tested in vivo for biochemical effect against the changes in different brain area levels of DOPA in reserpinized rat limbic system at does 50 uM/kg; Inactive. The format is functional, organism-based. In outline:
as §2

Assay [6] deals with Rattus norvegicus. Description: (§3) The compound was tested in vivo for biochemical effect against the changes in different brain area levels of DOPA in reserpinized rat hemispheres (mainly cortex)at does 50 uM/kg; Inactive. The class given is functional, organism-based. In outline:
as §2

The subject of assay [7] is Rattus norvegicus. As to the kind of experiment: The compound was tested in vivo for biochemical effect against the changes in different brain area levels of DOPA in reserpinized rat hemispheres (mainly cortex); inactive at the highest dose tested (3.1). The format is functional, organism-based. In outline: as §2
Assay [8] has as its target 5-hydroxytryptamine receptor 1B (Homo sapiens, UniProt P28222). As to the kind of experiment: In vitro binding affinity against cloned mammalian 5-hydroxytryptamine 1D receptor beta expressed in CHO cells, by using [3H]5-HT as radioligand. The class given is cell-based. The procedure, abridged: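 Membranes from CHO cells stably expressing the cloned receptor, made by mechanical disruption in ice-cold Tris/EDTA/EGTA pH 7.4 and differential centrifugation. [3H]serotonin at 1.7 nM in 50 mM Tris, 5 mM MgCl2, 0.1% ascorbic acid, pH 7.4. 11 drug concentrations in duplicate, 1 h at room temperature protected from light, then filtration. Excess serotonin defines nonspecific binding. One-site IC50 fit, Ki by Cheng-Prusoff.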

In assay [9] the test system is Rattus norvegicus. As to the kind of experiment: The compound was tested in vivo for biochemical effect against the changes in different brain area levels of DOPA in reserpinized rat hemispheres (mainly cortex)at dose 50 uM/kg; Inactive. The format is functional, organism-based.
The test system of assay [10] is Rattus norvegicus. As to the kind of experiment: The compound was tested in vivo for biochemical effect against the changes in different brain area levels of DOPA in reserpinized rat limbic system at dose 50 uM/kg; Inactive. The format is functional, organism-based.
The next assay addresses D(3) dopamine receptor (Rattus norvegicus, UniProt P19020). As to the kind of experiment: In vitro binding affinity against cloned mammalian Dopamine receptor D3 expressed in CHO cells by, using [3H]-spiperone as radioligand. The format is cell-based. Conditions: read-out: Ki.
In assay [11] the target is 5-hydroxytryptamine receptor 1D (Homo sapiens, UniProt P28221). As to the kind of experiment: In vitro binding affinity against cloned mammalian 5-hydroxytryptamine 1D receptor alpha expressed in CHO cells, by using [3H]5-HT as radioligand. The format is cell-based. The procedure, abridged: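 Competition binding on CHO-cell membranes (20-60 μg protein) in 50 mM Tris, 5 mM MgCl2, 0.1% ascorbic acid, pH 7.4. Nonspecific binding defined with excess serotonin. 11 drug concentrations, each in duplicate. Incubated 1 h at room temperature, protected from light, then filtered and scintillation counted. IC50 taken from a one-site fit; Ki by Cheng-Prusoff.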

Assay [12] has as its target D(3) dopamine receptor (Rattus norvegicus) (UniProt P19020). As to the kind of experiment: The compound was tested in vitro for binding affinity against cloned mammalian Dopamine receptor D3 expressed in CHO cells by, using [3H]-spiperone as radioligand. The class given is cell-based. The note with it: concentration not given here. In outline:
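Cloned D3 receptor came from CHO cell membranes (20-60 μg protein). These were incubated 1 h at room temperature with [3H]spiperone (123 Ci/mmol, 0.5 nM) in 20 mM HEPES, 10 mM MgCl2, 150 mM NaCl, 1 mM EDTA, pH 7.4. Excess haloperidol defined nonspecific binding. There were 11 concentrations in duplicate. After filtration and scintillation counting, IC50 came from a one-site competition fit and Ki from Cheng-Prusoff.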

Assay [13] relates to Rattus norvegicus. Description: The compound was tested in vivo for biochemical effect against the changes in different brain area levels of DOPA in reserpinized rat limbic system at dose 12.5 uM/kg; Partial effect. The format is functional, organism-based. The procedure, abridged:
as §2

Assay [14] concerns Rattus norvegicus. Description: The compound was tested in vivo for biochemical effect against the changes in different brain area levels of DOPA in reserpinized rat hemispheres (mainly cortex) at dose 12.5 uM/kg; Inactive. The format is functional, organism-based. In outline: as §2
The test system of assay [15] is Rattus norvegicus. As to the kind of experiment: The compound was tested in vivo for biochemical effect against the changes in different brain area levels of DOPA in reserpinized rat corpus striatum at dose 12.5 uM/kg; Partial effect. The format is functional, organism-based. The procedure, abridged:
as §2

The test system of assay [16] is Rattus norvegicus. Description: The compound was tested in vivo for biochemical effect against the changes in different brain area levels of 5-HTP in reserpinized rat corpus striatum at does 50 uM/kg; Partial effect. The format is functional, organism-based.
The test system of assay [17] is Rattus norvegicus. As to the kind of experiment: The compound was tested in vivo for biochemical effect against the changes in different brain area levels of 5-HTP in reserpinized rat limbic system at dose 50 uM/kg; Partial effect. The class given is functional, organism-based.
For assay [18], the system named is Rattus norvegicus. Description: The compound was tested in vivo for biochemical effect against the changes in different brain area levels of DOPA in reserpinized rat limbic system; Inactive. The class given is functional, organism-based.
Assay [19] relates to Rattus norvegicus. Described as §3. The class given is functional, organism-based. The source holds these as a separate data set.
Assay [20] has as its system Rattus norvegicus. Description: The compound was tested in vivo for biochemical effect against the changes in different brain area levels of 5-HTP in reserpinized rat hemispheres (mainly cortex)at does 50 uM/kg; Partial effect. The format is functional, organism-based.
The test system of assay [21] is Rattus norvegicus. Description: The compound was tested in vivo for biochemical effect against the changes in different brain area levels of DOPA in reserpinized rat corpus striatum at does 50 uM/kg; Inactive. The format is functional, organism-based.

5-hydroxytryptamine receptor 1B, sequence (P28222 whole entry): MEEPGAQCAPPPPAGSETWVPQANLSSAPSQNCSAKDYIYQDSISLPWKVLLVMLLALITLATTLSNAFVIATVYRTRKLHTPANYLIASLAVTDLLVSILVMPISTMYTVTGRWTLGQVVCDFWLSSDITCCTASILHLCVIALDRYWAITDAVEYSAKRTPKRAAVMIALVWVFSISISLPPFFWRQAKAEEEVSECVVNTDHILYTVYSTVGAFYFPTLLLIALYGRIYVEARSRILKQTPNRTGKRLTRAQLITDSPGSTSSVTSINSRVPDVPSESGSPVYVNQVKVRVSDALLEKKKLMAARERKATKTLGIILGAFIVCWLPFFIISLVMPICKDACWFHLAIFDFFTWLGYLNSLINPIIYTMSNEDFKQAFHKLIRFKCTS
D(2) dopamine receptor, sequence (P61169 whole entry): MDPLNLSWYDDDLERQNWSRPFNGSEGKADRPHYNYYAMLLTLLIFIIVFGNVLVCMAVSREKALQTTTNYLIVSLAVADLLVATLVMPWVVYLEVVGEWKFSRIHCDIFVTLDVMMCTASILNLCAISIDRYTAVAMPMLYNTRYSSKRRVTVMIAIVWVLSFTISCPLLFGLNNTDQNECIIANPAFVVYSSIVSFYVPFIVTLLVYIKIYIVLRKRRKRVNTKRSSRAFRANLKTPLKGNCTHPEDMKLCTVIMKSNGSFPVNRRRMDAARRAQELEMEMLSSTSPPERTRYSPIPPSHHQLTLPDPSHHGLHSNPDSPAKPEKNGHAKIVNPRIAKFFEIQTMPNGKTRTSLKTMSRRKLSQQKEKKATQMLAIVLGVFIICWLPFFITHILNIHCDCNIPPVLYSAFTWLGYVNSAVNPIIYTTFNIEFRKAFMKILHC
D(3) dopamine receptor, sequence (P19020 whole entry): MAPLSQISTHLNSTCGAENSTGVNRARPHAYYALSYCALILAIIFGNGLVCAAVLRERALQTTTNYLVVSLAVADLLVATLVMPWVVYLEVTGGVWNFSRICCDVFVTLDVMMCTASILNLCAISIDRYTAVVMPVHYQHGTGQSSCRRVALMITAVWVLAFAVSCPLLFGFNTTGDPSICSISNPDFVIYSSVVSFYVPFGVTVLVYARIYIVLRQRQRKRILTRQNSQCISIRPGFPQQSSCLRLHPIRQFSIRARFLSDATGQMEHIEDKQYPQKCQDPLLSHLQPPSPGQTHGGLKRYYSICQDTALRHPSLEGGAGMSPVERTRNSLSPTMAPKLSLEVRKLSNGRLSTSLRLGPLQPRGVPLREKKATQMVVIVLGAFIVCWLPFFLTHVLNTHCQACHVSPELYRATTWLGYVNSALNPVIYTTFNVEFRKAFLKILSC
D(3) dopamine receptor (Rattus norvegicus), sequence (P19020 whole entry): as above
5-hydroxytryptamine receptor 1D, sequence (P28221 whole entry): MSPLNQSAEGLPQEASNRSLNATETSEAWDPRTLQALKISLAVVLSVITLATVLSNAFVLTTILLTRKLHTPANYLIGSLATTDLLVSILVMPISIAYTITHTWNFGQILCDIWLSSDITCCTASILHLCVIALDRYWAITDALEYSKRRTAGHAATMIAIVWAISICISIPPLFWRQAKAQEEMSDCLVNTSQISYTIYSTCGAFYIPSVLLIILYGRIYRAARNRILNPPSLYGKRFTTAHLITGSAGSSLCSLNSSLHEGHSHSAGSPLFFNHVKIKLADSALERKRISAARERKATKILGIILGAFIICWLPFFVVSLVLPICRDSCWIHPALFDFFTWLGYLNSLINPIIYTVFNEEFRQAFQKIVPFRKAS

Regarding `CN(C)[C@H]1CCc2ccc3[nH]cc(C=O)c3c2C1`, the Ki on D(2) dopamine receptor (read-out: Ki) was 250 nM. For the same compound, the values for the ED50 in the assay on Rattus norvegicus [1], with Rattus norvegicus [3] and in the assay with Rattus norvegicus [4] were 12.1 µmol/kg, 13.1 µmol/kg and 15.3 µmol/kg, respectively. The ED50 entry in the assay on Rattus norvegicus [2], in the assay on Rattus norvegicus [5] and in the assay with Rattus norvegicus [6] was “inactive” in each case.
Take `CCCN(CCC)[C@@H]1CCc2ccc3[nH]ccc3c2C1`: in the assay with Rattus norvegicus [7], the ED50 entry was “inactive”.
For the compound `CCCN(CCCOc1cccc(Cl)c1)C1CCc2ccc3[nH]cc(C=O)c3c2C1` (stereo unspecified), the Ki in assay [8] stood at 187 nM; at D(2) dopamine receptor (read-out: Ki), 28 nM; at D(3) dopamine receptor, 159 nM; in assay [11] it was 5.1 nM. Besides, the ED50 entry in the assay with Rattus norvegicus [9], in the assay with Rattus norvegicus [2] and in the assay with Rattus norvegicus [10] was “inactive” throughout. Also, the ED50 in the assay on Rattus norvegicus [1] worked out at 4.01 µmol/kg; in the assay on Rattus norvegicus [3], 4.79 µmol/kg; in the assay on Rattus norvegicus [4] it was 5.12 µmol/kg.
As for `CN(C)[C@H]1CCc2ccc3[nH]ccc3c2C1`, affinity in assay [8] was put at a Ki of 1690 nM. The same compound had an inhibition in assay [12] below 45%.
In the case of `CN(C)[C@@H]1CCc2ccc3[nH]cc(C=O)c3c2C1`, the Ki in assay [8] came to 20 nM; at D(2) dopamine receptor (read-out: Ki) it was 13 nM; at D(3) dopamine receptor it was 265 nM. The ED50 was 0.95 µmol/kg in the assay on Rattus norvegicus [1]; “Weak activity” with Rattus norvegicus [13]; 2.9 µmol/kg with Rattus norvegicus [3]; 0.56 µmol/kg in the assay on Rattus norvegicus [4]; “Weak activity” in the assay with Rattus norvegicus [15]. For the same compound, the ED50 entry with Rattus norvegicus [14] is “inactive”.
In the case of `CCCN(CCC)CC1CCc2ccc3[nH]cc(C=O)c3c2C1` (stereo unspecified), the ED50 entry in the assay on Rattus norvegicus [16], in the assay on Rattus norvegicus [17] and in the assay with Rattus norvegicus [20] was “Weak activity” each time. Further, the inhibition constant (Ki) result on D(2) dopamine receptor (cho) was “Not Active”. For the same compound, the ED50 result with Rattus norvegicus [18], with Rattus norvegicus [19] and in the assay with Rattus norvegicus [21] was “inactive” throughout.

(Values after ChEMBL document CHEMBL1128739, “Structure-activity relationships in the 8-amino-6,7,8,9-tetrahydro-3H-benz[e]indole ring system. 2. Effects of 8-amino nitrogen substitution on serotonin receptor binding and pharmacology” (J Med Chem, 1995).)
